Converted amounts (≈) assume the structure as drawn.
Legend:
Escherichia coli = test: Antibacterial activity against Escherichia coli ATCC 25922 after 20 hrs by broth microdilution method; format: functional; conditions: ATCC 25922, 20 h
Method in brief: (§1)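 MIC determined by standard broth microdilution following CLSI recommendations (document M07-A8).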

WI-38 = test: Cytotoxicity against human WI38 cells; format: functional, cell-based; conditions: for IC50: Homo sapiens, WI-38
HCT-116 = test: Cytotoxicity against human HCT116 cells; format: functional, cell-based
Klebsiella pneumoniae = test: Antibacterial activity against Klebsiella pneumoniae ATCC 700603 after 20 hrs by broth microdilution method; format: functional; conditions: ATCC 700603, 20 h; method in brief: as §1
Pseudomonas aeruginosa = test: Antibacterial activity against Pseudomonas aeruginosa ATCC 27853 after 20 hrs by broth microdilution method; format: functional; conditions: ATCC 27853, 20 h; method in brief: as §1
Plasmodium falciparum [1] = test: Antimalarial activity against Plasmodium falciparum 7G8 after 72 hrs by SYBR Green-based fluorescence assay; format: functional, organism-based; conditions: 7G8, 72 h
Method in brief: (§2)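 Drug stocks were made at 10 mM in sterile distilled water and serially diluted in culture medium. These were added in quadruplicate to asynchronous P. falciparum cultures at 0.2% parasitemia and 2% hematocrit, then incubated 72 h at 37 °C. Lysis buffer containing SYBR Green I was added, followed by 1 h at room temperature in the dark. Fluorescence was read at ex 497/em 520 nm, and IC50 was obtained by nonlinear regression of logistic dose-response curves.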

Plasmodium falciparum [2] = test: Antimalarial activity against Plasmodium falciparum D6 after 72 hrs by SYBR Green-based fluorescence assay; format: functional, organism-based; conditions: D6, 72 h; method in brief: as §2
Acinetobacter baumannii = test: Antibacterial activity against Acinetobacter baumannii clinical isolate after 20 hrs by broth microdilution method; format: functional; method in brief: as §1
Staphylococcus aureus = test: Antibacterial activity against Staphylococcus aureus ATCC 25923 after 20 hrs by broth microdilution method; format: functional; conditions: ATCC 25923, 20 h; method in brief: as §1
PC-3 = test: Cytotoxicity against human PC3 cells; format: functional, cell-based; conditions: for IC50: Homo sapiens, PC-3
Enterococcus faecalis = test: Antibacterial activity against Enterococcus faecalis ATCC 29212 after 20 hrs by broth microdilution method; format: functional; conditions: ATCC 29212, 20 h; method in brief: as §1
Plasmodium falciparum [3] = test: Antimalarial activity against Plasmodium falciparum Dd2 after 72 hrs by SYBR Green-based fluorescence assay; format: functional, organism-based; conditions: Dd2, 72 h; method in brief: as §2
[4] = Cytotoxicity against human MDA231 cells; format: functional, cell-based; conditions: MDA-MB-231

SMILES | MIC (Escherichia coli) [µg/mL] | IC50 (WI-38) [nM] | IC50 (HCT-116) [nM] | MIC (Klebsiella pneumoniae) [µg/mL] | MIC (Pseudomonas aeruginosa) [µg/mL] | IC50 (Plasmodium falciparum [1]) [nM] | IC50 (Plasmodium falciparum [2]) [nM] | MIC (Acinetobacter baumannii) [µg/mL] | MIC (Staphylococcus aureus) [µg/mL] | IC50 (PC-3) [nM] | MIC (Enterococcus faecalis) [µg/mL] | IC50 (Plasmodium falciparum [3]) [nM] | IC50 [4] [nM] | inhibition (INH) (WI-38) [%] | inhibition (INH) (PC-3) [%]
CCN(CC)C(=O)N[C@@]1([C@H](C)O)[C@@H](N)[C@H](Nc2cccc(C(C)=O)c2)[C@](O)(CO)[C@]1(C)O | > 128 | > 1000 | 230 | > 128 | > 128 | 42 | 29 | > 128 | 4 (≈ 8.84 µM) | 400 | 128 (≈ 283 µM) | 40 | 440 |  | 
CC(=O)c1cccc(N[C@H]2[C@H](N)[C@@](NC(=O)N3CCCC3)([C@H](C)O)[C@@](C)(O)[C@@]2(O)CO)c1 | 64 (≈ 142 µM) | > 1000 | 90 | 128 (≈ 284 µM) | > 128 | 10 | 9 | > 128 | 8 (≈ 17.8 µM) | 150 | 128 (≈ 284 µM) | 9 | 120 |  | 
C[C@H](O)[C@]1(NC(=O)N(C)C)[C@@H](N)[C@H](Nc2cccc(F)c2)[C@](O)(CO)[C@]1(C)O | 8 (≈ 20 µM) | > 1000 | 190 | 32 (≈ 79.9 µM) | > 128 | < 2.5 | 6.5 | 64 (≈ 160 µM) | 4 (≈ 9.99 µM) | > 1000 | 128 (≈ 320 µM) | 7.4 | > 1000 | 34 | 35
CC(=O)c1cccc(N[C@H]2[C@H](N)[C@@](NC(=O)N3CCCCC3)([C@H](C)O)[C@@](C)(O)[C@@]2(O)CO)c1 | > 128 | > 1000 | > 1000 | > 128 | > 128 | 1600 | > 2500 | > 128 | > 128 | > 1000 | > 128 | 2000 | > 1000 |  | 
CC(=O)c1cccc(N[C@H]2[C@H](N)[C@@](NC(=O)N(C)C)([C@H](C)O)[C@@](C)(O)[C@@]2(O)COC(=O)c2c(C)cccc2O)c1 [PACTAMYCIN] | 16 (≈ 28.6 µM) | > 1000 | 70 | 32 (≈ 57.3 µM) | 128 (≈ 229 µM) | 2.5 | < 2.5 | 16 (≈ 28.6 µM) | 0.12 (≈ 0.215 µM) | 240 | 128 (≈ 229 µM) | < 2.5 | 500 |  | 
CC(=O)c1cccc(N[C@H]2[C@H](N)[C@@](NC(=O)N3CCOCC3)([C@H](C)O)[C@@](C)(O)[C@@]2(O)CO)c1 | > 128 | > 1000 | > 1000 | > 128 | > 128 | > 2500 | > 2500 | > 128 | > 128 | > 1000 | > 128 | > 2500 | > 1000 |  | 
COc1cccc(N[C@H]2[C@H](N)[C@@](NC(=O)N(C)C)([C@H](C)O)[C@@](C)(O)[C@@]2(O)CO)c1 | 64 (≈ 155 µM) | > 1000 | 390 | > 128 | > 128 | 19.8 | 13.7 | 128 (≈ 310 µM) | 16 (≈ 38.8 µM) | > 1000 | > 128 | 11.5 | > 1000 |  | 
CC(=O)c1cccc(N[C@H]2[C@H](N)[C@@](NC(=O)N(C)C)([C@H](C)O)[C@@](C)(O)[C@@]2(O)CO)c1 | 4 (≈ 9.42 µM) | > 1000 | 70 | 8 (≈ 18.8 µM) | 128 (≈ 302 µM) | 2.5 | < 2.5 | 128 (≈ 302 µM) | 2 (≈ 4.71 µM) | 310 | 64 (≈ 151 µM) | < 2.5 | 260 |  | 
CC(=O)c1cccc(N[C@H]2[C@H](N)[C@]3(NC(=O)O[C@H]3C)[C@@](C)(O)[C@@]2(O)COC(=O)c2c(C)cccc2O)c1 [PACTAMYCATE] | > 128 | > 1000 | > 1000 | > 128 | > 128 | > 2500 | > 2500 | > 128 | > 128 | > 1000 | > 128 | > 2500 | > 1000 |  | 
CC(=O)c1cccc(N[C@H]2[C@H](N)[C@]3(NC(=O)O[C@H]3C)[C@@](C)(O)[C@@]2(O)CO)c1 | > 128 | > 1000 | > 1000 | > 128 | > 128 | > 2500 | > 2500 | > 128 | > 128 | > 1000 | > 128 | > 2500 | > 1000 |  | 
C[C@H](O)[C@]1(NC(=O)N(C)C)[C@@H](N)[C@H](Nc2cccc(C(F)(F)F)c2)[C@](O)(CO)[C@]1(C)O | 16 (≈ 35.5 µM) | > 1000 | 100 | 128 (≈ 284 µM) | > 128 | < 2.5 | 6.7 | 64 (≈ 142 µM) | 2 (≈ 4.44 µM) | 750 | 64 (≈ 142 µM) | 3.5 | 380 | 42 | 
C[C@H](O)[C@]1(NC(=O)N(C)C)[C@@H](N)[C@H](Nc2ccccc2)[C@](O)(CO)[C@]1(C)O | 32 (≈ 83.7 µM) | > 1000 | 810 | 64 (≈ 167 µM) | > 128 | 18.5 | 14.6 | > 128 | 64 (≈ 167 µM) | > 1000 | > 128 | 13.9 | > 1000 |  | 
